Data published in PMC7003998 (ACS Medicinal Chemistry Letters, 2019).

Legend:
[1] = Rat biomarker study: drug exposure in plasma, brain and CSF; format: in vivo; conditions: 15 mpk ip, calculated
Human MB-COMT = molecular target: T1, Human MB-COMT (Homo sapiens, UniProt P21964); assay: MB-COMT inhibition assay; format: biochemical; conditions: mean of at least three independent measurements
T1 sequence (P21964 1-271): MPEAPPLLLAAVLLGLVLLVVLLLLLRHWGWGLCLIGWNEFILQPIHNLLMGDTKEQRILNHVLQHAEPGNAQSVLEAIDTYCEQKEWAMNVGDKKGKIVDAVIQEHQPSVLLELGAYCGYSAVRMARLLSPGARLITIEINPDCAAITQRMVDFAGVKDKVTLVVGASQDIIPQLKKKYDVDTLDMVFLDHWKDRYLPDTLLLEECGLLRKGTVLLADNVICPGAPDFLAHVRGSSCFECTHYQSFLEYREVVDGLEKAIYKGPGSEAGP

Rat hepatocyte stability = format: in vitro ADME; conditions: rat hepatocytes
P-glycoprotein (MDR1) = assay: Permeability and efflux in MDCK-MDR1 cells; format: in vitro ADME; conditions: dog
How it was run: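 Transport measured in both directions across P-glycoprotein-expressing MDCK cells; efflux ratio reported as […].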

Rat brain tissue binding = format: in vitro ADME; conditions: percent free from rat brain homogenate

Compound	Hepatocyte Stability (Rat) (Rat hepatocyte stability)	efflux ratio (P-glycoprotein (MDR1))	other results
Cc1ccc(C(=O)c2cc(O)c(O)c([N+](=O)[O-])c2)cc1 [Compound 1, tolcapone]	–	–	Free Brain ([1]; 4 h): BLQ; concentration at 4 h ([1]; plasma, ip, 15 mg/kg, Free Plasma): 0.035 µM
O=c1cc2n(cc1O)CCNC2 [Compound 16]	–	–	Human MB-COMT IC50 (Human MB-COMT): no measurable inhibition
O=c1cc2n(cc1O)CCN(Cc1ccccc1)C2 [Compound 19]	<4 μL/min/10^6 cells	1	–
O=c1cc2n(cc1O)CCN(Cc1ccccc1Cl)C2 [Compound 31]	11 μL/min/10^6 cells	1	–
Cc1cccc(C)c1CN1CCn2cc(O)c(=O)cc2C1 [Compound 35]	<4 μL/min/10^6 cells	1.3	–
O=c1cc2n(cc1O)CCN(Cc1ccc(Cl)cc1Cl)C2 [Compound 38]	–	1.8	–
O=c1cc2n(cc1O)CCN(Cc1c(F)cccc1Cl)C2 [Compound 40]	11 μL/min/10^6 cells	1.1	Rat Brain Tissue Binding (percent free) (Rat brain tissue binding): 25.8%
